Results published in ChEMBL document CHEMBL4177684, “Design, synthesis, and biological evaluation of hydantoin bridged analogues of combretastatin A-4 as potential anticancer agents” (Bioorg Med Chem, 2017).

Columns and labels:
[1] = tested on: HeLa; experiment: Antiproliferative activity against human HeLa cells by MTT assay; assay type: functional, cell-based
Procedure, shortened: (§1)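 Growth inhibition rate calculated per compound. IC₅₀ derived by curve fitting.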

[2] = tested on: A2780; experiment: Antiproliferative activity against human A2780 cells by MTT assay; assay type: functional, cell-based; procedure, shortened: as §1
[3] = tested on: HCT-116; experiment: Antiproliferative activity against human HCT116 cells by MTT assay; assay type: functional, cell-based; procedure, shortened: as §1
[4] = tested on: MDA-MB-231; experiment: Antiproliferative activity against human MDA-MB-231 cells by MTT assay; assay type: functional, cell-based; procedure, shortened: as §1
[5] = Inhibition of pig brain tubulin polymerization measured every 1 min for 20 mins by spectrophotometric analysis; parameters: species or system Sus scrofa

Structure (SMILES)	IC50 [1]	IC50 [2]	IC50 [3]	IC50 [4]	IC50 [5]
COc1ccc(N2C(=O)N(CCO)C(=O)C2c2cc(OC)c(OC)c(OC)c2)cc1N (stereo unspecified)	3600 nM	6620 nM	–	–	–
COc1cc(C2C(=O)N(C)C(=O)N2c2ccc(C)c(N)c2)cc(OC)c1OC (stereo unspecified)	631 nM	679 nM	681 nM	1190 nM	–
COc1cc(C2C(=O)NC(=O)N2c2ccc3ncccc3c2)cc(OC)c1OC (stereo unspecified)	> 50000 nM	> 50000 nM	–	–	–
COc1cc(C2C(=O)N(C)C(=O)N2c2ccc(C)c(C)c2)cc(OC)c1OC (stereo unspecified)	363 nM	533 nM	307 nM	493 nM	–
COc1cc(C2C(=O)NC(=O)N2c2ccc3c(ccn3S(=O)(=O)c3ccc(C)cc3)c2)cc(OC)c1OC (stereo unspecified)	> 50000 nM	> 50000 nM	–	–	–
COc1ccc(/C=C\c2cc(OC)c(OC)c(OC)c2)cc1O [COMBRETASTATIN A4]	7 nM	5 nM	–	2 nM	6600 nM
COc1ccc(N2C(=S)NC(=O)C2c2cc(OC)c(OC)c(OC)c2)cc1 (stereo unspecified)	> 50000 nM	> 50000 nM	–	–	–

Now from value to compound, other results behind:

IC50 [1]	IC50 [2]	IC50 [3]	IC50 [4]	Structure (SMILES)	IC50 [5]
771 nM	745 nM	630 nM	727 nM	COc1ccc(N2C(=O)NC(=O)C2c2cc(OC)c(OC)c(OC)c2)cc1F (stereo unspecified)	–
516 nM	555 nM	527 nM	452 nM	COc1ccc(N2C(=O)N(C)C(=O)C2c2cc(OC)c(OC)c(OC)c2)cc1F (stereo unspecified)	–
> 50000 nM	> 50000 nM	–	–	COc1ccc(N2C(=S)NC(=O)C2c2cc(OC)c(OC)c(OC)c2)cc1O (stereo unspecified)	–
5450 nM	2890 nM	–	–	COc1cc(C2C(=O)NC(=O)N2c2ccc(C)c([N+](=O)[O-])c2)cc(OC)c1OC (stereo unspecified)	–
933 nM	1050 nM	988 nM	1170 nM	COc1cc(C2C(=O)NC(=O)N2c2ccc(C)c(N)c2)cc(OC)c1OC (stereo unspecified)	–
4740 nM	9700 nM	–	–	COc1ccc(N2C(=O)NC(=O)C2c2cc(OC)c(OC)c(OC)c2)cc1[N+](=O)[O-] (stereo unspecified)	–
665 nM	815 nM	945 nM	768 nM	COc1ccc(N2C(=O)NC(=O)C2c2cc(OC)c(OC)c(OC)c2)cc1O (stereo unspecified)	–
2820 nM	2140 nM	–	–	COc1ccc(N2C(=O)NC(=O)C2c2cc(OC)c(OC)c(OC)c2)cc1 (stereo unspecified)	–
> 50000 nM	> 50000 nM	–	–	COc1ccc(C2C(=O)NC(=O)N2c2cc(OC)c(OC)c(OC)c2)cc1O (stereo unspecified)	–
